# Source: ChEMBL document CHEMBL2062460, “Disubstituted thiourea derivatives and their activity on CNS: synthesis and biological evaluation” (Eur J Med Chem, 2012)
# Active and inactive are the calls of the source. No cut-off for these calls is given here.
# Assays:
# [1] = system: Staphylococcus epidermidis; test: Antibacterial activity against Staphylococcus epidermidis ATCC 12228 after 18 hrs by twofold serial agar dilution technique; assay type: functional; settings: ATCC 12228, 18 h
# Summary of the method: (§1)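 Twofold serial agar dilution on Mueller–Hinton II agar, following CLSI guidelines. Compounds were dissolved in methanol or DMSO and tested at final agar concentrations of 3.125–400 µg/mL. Final inoculum was 10^4 CFU/mL.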
# Staphylococcus aureus [2] = test: Antibacterial activity against methicillin-susceptible Staphylococcus aureus clinical isolate 372/09 after 18 hrs by twofold serial agar dilution technique; assay type: functional; settings: clinical isolate 372/09, 18 h
# Summary of the method: (§2)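 Clinical isolates came from patients in Warsaw Medical University Hospitals and were classed as methicillin-susceptible or -resistant. MIC was determined by twofold serial agar dilution on Mueller–Hinton II agar (CLSI), 3.125–400 µg/mL in agar, with compounds in methanol or DMSO. Inoculum was 10^4 CFU/mL and plates were read after 18 h at 35 °C.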
# [3] = system: Staphylococcus epidermidis; test: Antibacterial activity against methicillin-resistant Staphylococcus epidermidis clinical isolate 311/08 after 18 hrs by twofold serial agar dilution technique; assay type: functional; settings: clinical isolate 311/08, 18 h; summary of the method: as §2
# Staphylococcus aureus [4] = test: Antibacterial activity against methicillin-susceptible Staphylococcus aureus clinical isolate 338/08 after 18 hrs by twofold serial agar dilution technique; assay type: functional; settings: clinical isolate 338/08, 18 h; summary of the method: as §2
# Staphylococcus aureus [5] = test: Antibacterial activity against methicillin-resistant Staphylococcus aureus clinical isolate 306/08 after 18 hrs by twofold serial agar dilution technique; assay type: functional; settings: clinical isolate 306/08, 18 h; summary of the method: as §2
# Enterococcus hirae = test: Antibacterial activity against Enterococcus hirae ATCC 10541 after 18 hrs by twofold serial agar dilution technique; assay type: functional; settings: ATCC 10541, 18 h
# Staphylococcus aureus [6] = test: Antibacterial activity against Staphylococcus aureus ATCC 25923 after 18 hrs by twofold serial agar dilution technique; assay type: functional; settings: ATCC 25923, 18 h; summary of the method: as §1
# Staphylococcus aureus [7] = test: Antibacterial activity against methicillin-susceptible Staphylococcus aureus clinical isolate 269/08 after 18 hrs by twofold serial agar dilution technique; assay type: functional; settings: clinical isolate 269/08, 18 h; summary of the method: as §2
# Staphylococcus aureus [8] = test: Antibacterial activity against methicillin-resistant Staphylococcus aureus clinical isolate 356/09 after 18 hrs by twofold serial agar dilution technique; assay type: functional; settings: clinical isolate 356/09, 18 h; summary of the method: as §2
# [9] = system: Staphylococcus epidermidis; test: Antibacterial activity against methicillin-resistant Staphylococcus epidermidis clinical isolate 377/09 after 18 hrs by twofold serial agar dilution technique; assay type: functional; settings: clinical isolate 377/09, 18 h; summary of the method: as §2
# Staphylococcus aureus [10] = test: Antibacterial activity against methicillin-resistant Staphylococcus aureus clinical isolate 309/08 after 18 hrs by twofold serial agar dilution technique; assay type: functional; settings: clinical isolate 309/08, 18 h; summary of the method: as §2
# Candida albicans = test: Antifungal activity against Candida albicans ATCC 10231 at 400 ug/disc after 18 hrs by disc diffusion method; assay type: functional, organism-based
# Summary of the method: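 Yeasts tested by disc diffusion (CLSI) on RPMI agar with 2% glucose; 9 mm paper discs bearing 400 µg compound from methanol or DMSO solution; inhibition zone diameter read after 18 h at 35 °C.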
# [11] = system: Bordetella bronchiseptica; test: Antibacterial activity against Bordetella bronchiseptica ATCC 4617 at 400 ug/disc after 18 hrs by disc diffusion method; assay type: functional, organism-based
# Summary of the method: (§3)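 Disc diffusion per CLSI on Mueller–Hinton II agar; 9 mm paper discs loaded from methanol or DMSO solutions to 400 µg per disc, dried; growth inhibition zone diameter read after 18 h at 35 °C.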
# Proteus vulgaris = test: Antibacterial activity against Proteus vulgaris NCTC 4635 at 400 ug/disc after 18 hrs by disc diffusion method; assay type: functional, organism-based; summary of the method: as §3
# Pseudomonas aeruginosa [12] = test: Antibacterial activity against Pseudomonas aeruginosa ATCC 15442 at 400 ug/disc after 18 hrs by disc diffusion method; assay type: functional, organism-based; summary of the method: as §3
# Staphylococcus aureus [13] = test: Antibacterial activity against Staphylococcus aureus ATCC 25923 at 400 ug/disc after 18 hrs by disc diffusion method; assay type: functional; settings: ATCC 25923, 18 h, read-out: DIZ; summary of the method: as §3
# Bacillus subtilis [14] = test: Antibacterial activity against Bacillus subtilis ATCC 6633 after 18 hrs by twofold serial agar dilution technique; assay type: functional; settings: ATCC 6633, 18 h
# Staphylococcus aureus [15] = test: Antibacterial activity against Staphylococcus aureus ATCC 6538 at 400 ug/disc after 18 hrs by disc diffusion method; assay type: functional; settings: ATCC 6538, 18 h, read-out: DIZ; summary of the method: as §3
# Bacillus cereus = test: Antibacterial activity against Bacillus cereus ATCC 11778 at 400 ug/disc after 18 hrs by disc diffusion method; assay type: functional; settings: ATCC 11778, 18 h, read-out: DIZ; summary of the method: as §3
# Micrococcus luteus [16] = test: Antibacterial activity against Micrococcus luteus ATCC 10240 after 18 hrs by twofold serial agar dilution technique; assay type: functional; settings: ATCC 10240, 18 h
# Staphylococcus aureus [17] = test: Antibacterial activity against methicillin-resistant Staphylococcus aureus clinical isolate 277/08 after 18 hrs by twofold serial agar dilution technique; assay type: functional; settings: clinical isolate 277/08, 18 h; summary of the method: as §2
# [18] = system: Staphylococcus epidermidis; test: Antibacterial activity against methicillin-resistant Staphylococcus epidermidis clinical isolate 341/09 after 18 hrs by twofold serial agar dilution technique; assay type: functional; settings: clinical isolate 341/09, 18 h; summary of the method: as §2
# Staphylococcus aureus [19] = test: Antibacterial activity against Staphylococcus aureus NCTC 4163 after 18 hrs by twofold serial agar dilution technique; assay type: functional; settings: NCTC 4163, 18 h; summary of the method: as §1
# Staphylococcus aureus [20] = test: Antibacterial activity against methicillin-susceptible Staphylococcus aureus clinical isolate 367/09 after 18 hrs by twofold serial agar dilution technique; assay type: functional; settings: clinical isolate 367/09, 18 h; summary of the method: as §2
# Staphylococcus aureus [21] = test: Antibacterial activity against Staphylococcus aureus ATCC 6538 after 18 hrs by twofold serial agar dilution technique; assay type: functional; settings: ATCC 6538, 18 h; summary of the method: as §1
# Bacillus subtilis [22] = test: Antibacterial activity against Bacillus subtilis ATCC 6633 at 400 ug/disc after 18 hrs by disc diffusion method; assay type: functional; settings: ATCC 6633, 18 h, read-out: DIZ; summary of the method: as §3
# [23] = system: Staphylococcus epidermidis; test: Antibacterial activity against methicillin-resistant Staphylococcus epidermidis clinical isolate 316/08 after 18 hrs by twofold serial agar dilution technique; assay type: functional; settings: clinical isolate 316/08, 18 h; summary of the method: as §2
# Staphylococcus aureus [24] = test: Antibacterial activity against methicillin-resistant Staphylococcus aureus clinical isolate 376/09 after 18 hrs by twofold serial agar dilution technique; assay type: functional; settings: clinical isolate 376/09, 18 h; summary of the method: as §2
# Staphylococcus aureus [25] = test: Antibacterial activity against methicillin-susceptible Staphylococcus aureus clinical isolate 339/09 after 18 hrs by twofold serial agar dilution technique; assay type: functional; settings: clinical isolate 339/09, 18 h; summary of the method: as §2
# Micrococcus luteus [26] = test: Antibacterial activity against Micrococcus luteus ATCC 9341 at 400 ug/disc after 18 hrs by disc diffusion method; assay type: functional; settings: ATCC 9341, 18 h, read-out: DIZ; summary of the method: as §3
# Pseudomonas aeruginosa [27] = test: Antibacterial activity against Pseudomonas aeruginosa NCTC 6749 at 400 ug/disc after 18 hrs by disc diffusion method; assay type: functional, organism-based; summary of the method: as §3
# Micrococcus luteus [28] = test: Antibacterial activity against Micrococcus luteus ATCC 9341 after 18 hrs by twofold serial agar dilution technique; assay type: functional; settings: ATCC 9341, 18 h
# Staphylococcus aureus [29] = test: Antibacterial activity against Staphylococcus aureus NCTC 4163 at 400 ug/disc after 18 hrs by disc diffusion method; assay type: functional; settings: NCTC 4163, 18 h, read-out: DIZ; summary of the method: as §3
# [30] = system: Staphylococcus epidermidis; test: Antibacterial activity against methicillin-resistant Staphylococcus epidermidis clinical isolate 342/09 after 18 hrs by twofold serial agar dilution technique; assay type: functional; settings: clinical isolate 342/09, 18 h; summary of the method: as §2
# Staphylococcus aureus [31] = test: Antibacterial activity against methicillin-resistant Staphylococcus aureus clinical isolate 307/08 after 18 hrs by twofold serial agar dilution technique; assay type: functional; settings: clinical isolate 307/08, 18 h; summary of the method: as §2
# Pseudomonas aeruginosa [32] = test: Antibacterial activity against Pseudomonas aeruginosa ATCC 27853 at 400 ug/disc after 18 hrs by disc diffusion method; assay type: functional, organism-based; summary of the method: as §3
# [33] = system: Staphylococcus epidermidis; test: Antibacterial activity against methicillin-resistant Staphylococcus epidermidis clinical isolate 340/09 after 18 hrs by twofold serial agar dilution technique; assay type: functional; settings: clinical isolate 340/09, 18 h; summary of the method: as §2
Structure (SMILES),MIC [1],MIC (Staphylococcus aureus [2]),MIC [3],MIC (Staphylococcus aureus [4]),MIC (Staphylococcus aureus [5]),MIC (Enterococcus hirae),MIC (Staphylococcus aureus [6]),MIC (Staphylococcus aureus [7]),MIC (Staphylococcus aureus [8]),MIC [9],MIC (Staphylococcus aureus [10]),diameter of the inhibition zone (DIZ) (Candida albicans),diameter of the inhibition zone (DIZ) [11],diameter of the inhibition zone (DIZ) (Proteus vulgaris),diameter of the inhibition zone (DIZ) (Pseudomonas aeruginosa [12]),zone of inhibition at 400 µg/disc (Staphylococcus aureus [13]),MIC (Bacillus subtilis [14]),zone of inhibition at 400 µg/disc (Staphylococcus aureus [15]),zone of inhibition at 400 µg/disc (Bacillus cereus),MIC (Micrococcus luteus [16]),also measured
Fc1ccc(NC(=S)Nc2nc[nH]n2)cc1,25 µg/mL,50 µg/mL,50 µg/mL,50 µg/mL,50 µg/mL,400 µg/mL,50 µg/mL,50 µg/mL,50 µg/mL,50 µg/mL,50 µg/mL,inactive,inactive,inactive,inactive,18 mm,12.5 µg/mL,14 mm,16 mm,6.25 µg/mL,MIC (Staphylococcus aureus [17]): 50 µg/mL; MIC [18]: 100 µg/mL; MIC (Staphylococcus aureus [19]): 50 µg/mL; MIC (Staphylococcus aureus [20]): 50 µg/mL; MIC (Staphylococcus aureus [21]): 50 µg/mL; zone of inhibition at 400 µg/disc (Bacillus subtilis [22]): 22 mm; MIC [23]: 100 µg/mL; MIC (Staphylococcus aureus [24]): 50 µg/mL; MIC (Staphylococcus aureus [25]): 50 µg/mL; zone of inhibition at 400 µg/disc (Micrococcus luteus [26]): 19 mm; diameter of the inhibition zone (DIZ) (Pseudomonas aeruginosa [27]): inactive; MIC (Micrococcus luteus [28]): 6.25 µg/mL; zone of inhibition at 400 µg/disc (Staphylococcus aureus [29]): 14 mm; MIC [30]: 50 µg/mL; MIC (Staphylococcus aureus [31]): 50 µg/mL; diameter of the inhibition zone (DIZ) (Pseudomonas aeruginosa [32]): inactive; MIC [33]: 50 µg/mL
S=C(Nc1ccc(Br)cc1)Nc1nc[nH]n1,25 µg/mL,25 µg/mL,50 µg/mL,50 µg/mL,50 µg/mL,400 µg/mL,50 µg/mL,25 µg/mL,50 µg/mL,25 µg/mL,50 µg/mL,inactive,inactive,inactive,inactive,22 mm,12.5 µg/mL,16 mm,18 mm,12.5 µg/mL,MIC (Staphylococcus aureus [17]): 50 µg/mL; MIC [18]: 50 µg/mL; MIC (Staphylococcus aureus [19]): 50 µg/mL; MIC (Staphylococcus aureus [20]): 50 µg/mL; MIC (Staphylococcus aureus [21]): 50 µg/mL; zone of inhibition at 400 µg/disc (Bacillus subtilis [22]): 30 mm; MIC [23]: 50 µg/mL; MIC (Staphylococcus aureus [24]): 50 µg/mL; MIC (Staphylococcus aureus [25]): 50 µg/mL; zone of inhibition at 400 µg/disc (Micrococcus luteus [26]): 28 mm; diameter of the inhibition zone (DIZ) (Pseudomonas aeruginosa [27]): inactive; MIC (Micrococcus luteus [28]): 25 µg/mL; zone of inhibition at 400 µg/disc (Staphylococcus aureus [29]): 17 mm; MIC [30]: 25 µg/mL; MIC (Staphylococcus aureus [31]): 50 µg/mL; diameter of the inhibition zone (DIZ) (Pseudomonas aeruginosa [32]): inactive; MIC [33]: 25 µg/mL
